Reference: publication PMC10527948 (European journal of pharmacology, 2023)

Assays:
[1] = target: T1, membrane-bound ecto-5`-nucleotidase/CD73 (Rattus norvegicus, UniProt P21588); test: Ecto-5`-nucleotidase/CD73 enzyme assay; assay type: biochemical; details: for IC50: Dixon linearization, control primary astrocytes, 1.0 mM AMP; for % inhibition at indicated concentration: value in brackets in the Ki column, concentration not given
T1 sequence (P21588 29-576): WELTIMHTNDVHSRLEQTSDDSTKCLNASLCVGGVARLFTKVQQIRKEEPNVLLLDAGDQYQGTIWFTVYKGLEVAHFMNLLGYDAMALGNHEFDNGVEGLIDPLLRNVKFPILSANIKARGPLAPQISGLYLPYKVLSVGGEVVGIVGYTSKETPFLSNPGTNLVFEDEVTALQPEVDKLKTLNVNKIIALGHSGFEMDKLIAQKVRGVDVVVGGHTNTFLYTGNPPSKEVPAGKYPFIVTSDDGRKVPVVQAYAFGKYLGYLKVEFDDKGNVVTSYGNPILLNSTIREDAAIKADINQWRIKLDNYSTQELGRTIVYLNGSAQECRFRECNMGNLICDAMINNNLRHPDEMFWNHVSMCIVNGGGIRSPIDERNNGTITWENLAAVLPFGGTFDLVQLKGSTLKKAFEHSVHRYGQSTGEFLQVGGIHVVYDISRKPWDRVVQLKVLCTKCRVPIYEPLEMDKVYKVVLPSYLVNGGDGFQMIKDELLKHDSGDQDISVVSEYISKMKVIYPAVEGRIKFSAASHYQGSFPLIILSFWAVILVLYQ
How it was run: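 Confluent primary cortical astrocytes from 1-day-old male Wistar rat pups, washed in phosphate-free HEPES/bicarbonate saline, pH 7.4. 15 min preincubation with inhibitor (in water, 1×10−9 to 1×10−3 M); 1.0 mM AMP solution added, 30 min at 37°C; stopped with cold perchloric acid. Pi by malachite green at 620 nm, normalised to BCA protein.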

[2] = target: T2, CD73 in reactive astrocytes (Rattus norvegicus, UniProt P21588); test: CD73 enzyme assay in reactive astrocytes stimulated with TNFα or IL-1β; assay type: biochemical
T2 sequence (P21588 29-576): T1 sequence (P21588 29-576)
How it was run: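 Rat primary astrocytes exposed to TNF-α or IL-1β for 24 h, then assayed for AMP hydrolysis (Pi release by malachite green, per mg protein per min). Inhibitor tested at a single 50 μM concentration, or as a 1–250 μM series in cells given 0.1 μg/ml IL-1β. The series was fitted to a four-parameter sigmoid.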

primary astrocytes [3] = test: MTT assay of cell metabolic activity; assay type: cell-based, rat
primary astrocytes [4] = test: Cell proliferation by double Ki67/DAPI fluorescence staining; assay type: cell-based, rat; details: 24 hours
primary astrocytes [5] = test: Morphometric analysis of GFAP-immunostained astrocytes; assay type: cell-based, rat; details: 24 hours
How it was run: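 Astrocytes on PLL-coated coverslips treated with inhibitor for 24 h, then prefixed in 4% PFA and blocked in 5% BSA. Stained with rabbit anti-GFAP (1:500), Alexa-555 secondary, and DAPI. Confocal images analysed in ImageJ for cell area and shape descriptors. Mean ± SE from ≥ 22 cells in 3 random fields, ≥ 2 cultures.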

primary astrocytes [6] = test: Scratch wound migration assay; assay type: cell-based, rat; details: 1–100 μM; 8 and 24 hours
C3 = test: qRT-PCR of inflammatory gene expression in cytokine-treated astrocytes; assay type: cell-based, rat; details: 100 ng/ml cytokine, 24 hours
How it was run: (§1)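 Confluent rat primary astrocytes in 6-well plates treated with 100 ng/ml TNF-α or IL-1β for 24 h. Total RNA extracted with TRIzol, purity checked by OD260/280, then reverse-transcribed. Gene-specific primers used with Gapdh as internal control; quantified by the 2−ΔCt method, n = 3 separate determinations.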

Lcn = test: as above; assay type: cell-based, rat; details: 100 ng/ml cytokine, 24 hours
How it was run: as §1

Nt5e = test: qRT-PCR of gene expression in cytokine-treated astrocytes; assay type: cell-based, rat; details: 100 ng/ml cytokine, 24 hours
How it was run: as §1

Molecule: Cn1c(=O)n([C@@H]2O[C@H](COP(=O)(O)CP(=O)(O)O)[C@@H](O)[C@H]2O)cc/c1=N\OCc1ccc(Cl)cc1 [MRS4598]
- inhibition of CD73 activity at 1×10^−3 M ([1]; 1×10^−3 M inhibitor): complete inhibition
- IC50 [1]: 0.11 ± 0.08 µM
- % inhibition at indicated concentration [1]: 53.4%
- effect on CD73 catalytic activity in reactive astrocytes ([2]; 50 μM, cells treated with TNFα or IL-1β for 24 hours): decreased the catalytic activity of CD73
- IC50 ([2]; astrocytes stimulated with 0.1 μg/ml IL-1β, 1–250 μM): 5 ± 0.26 µM
- effect on formazan formation (MTT) (primary astrocytes [3]; 1 μM, 24 hours): no effect
- reduction of formazan formation (MTT) (primary astrocytes [3]; concentrations above 10 μM, 24 hours, no apparent concentration dependence): 40%
- cytotoxic effects on primary astrocytes (primary astrocytes [3]; concentrations as low as 1 μM): negligible cytotoxic effects
- effect on proliferation rate (Ki67+/DAPI+) (primary astrocytes [4]; 50 μM and 100 μM, vs control (~22%), p < 0.05): modest but significant decrease
- Area (μm^2) (primary astrocytes [5]; 10 μM): 3619.4 ± 552.5 μm^2
- Aspect ratio (primary astrocytes [5]; 10 μM): 2.3 ± 0.2
- Circularity (primary astrocytes [5]; 10 μM): 0.55 ± 0.06
- Roundness (primary astrocytes [5]; 10 μM): 0.47 ± 0.04
- Solidity (primary astrocytes [5]; 10 μM): 0.84 ± 0.04
- Area (μm^2) (primary astrocytes [5]; 100 μM): 1861.8 ± 137.5 ^* μm^2
- Aspect ratio (primary astrocytes [5]; 100 μM): 2.7 ± 0.2
- Circularity (primary astrocytes [5]; 100 μM): 0.43 ± 0.03
- Roundness (primary astrocytes [5]; 100 μM): 0.42 ± 0.04
- Solidity (primary astrocytes [5]; 100 μM): 0.77 ± 0.02
- effect on astrocyte migration velocity (wound closure) (primary astrocytes [6]): did not affect migration velocity of astrocytes, except at the highest tested concentration of 100 μM

Molecule: Nc1ncnc2c1ncn2[C@@H]1O[C@H](COP(=O)(O)CP(=O)(O)O)[C@@H](O)[C@H]1O [APCP, 5’-(α,β-methylene)diphosphate adenosine, reference compound]
- Ki ([1]; Cheng-Prusoff equation, Km for rat CD73 53.0 ± 4.1 μM): 0.132 ± 0.089 µM
- IC50 [1]: 2.63 ± 1.76 µM
- % inhibition at indicated concentration [1]: 18.6%
- effect on proliferation rate (Ki67+/DAPI+) (primary astrocytes [4]; indicated concentrations): no apparent effect
- Area (μm^2) (primary astrocytes [5]; 100 μM): 3181.9 ± 607.2 μm^2
- Aspect ratio (primary astrocytes [5]; 100 μM): 2.2 ± 0.2
- Circularity (primary astrocytes [5]; 100 μM): 0.49 ± 0.03
- Roundness (primary astrocytes [5]; 100 μM): 0.54 ± 0.07
- Solidity (primary astrocytes [5]; 100 μM): 0.75 ± 0.04

Molecule: TNFα
- C3 mRNA abundance (fold-increase in respect to non-stimulated control) (C3): 4.65 ± 2.29 fold-increase
- Lcn mRNA abundance (fold-increase in respect to non-stimulated control) (Lcn): 49.04 ± 3.34 fold-increase
- Nt5e mRNA abundance (fold-increase in respect to non-stimulated control) (Nt5e): 2.49 ± 0.33 fold-increase

Molecule: IL-1β: proinflammatory cytokine used to induce the reactive astrocyte phenotype
- C3 mRNA abundance (fold-increase in respect to non-stimulated control) (C3): 3.13 ± 0.69 fold-increase
- Lcn mRNA abundance (fold-increase in respect to non-stimulated control) (Lcn): 24.22 ± 6.21 fold-increase
